Test results as given in ChEMBL document CHEMBL1133587, “Synthesis, biological activity, and molecular modeling of ribose-modified deoxyadenosine bisphosphate analogues as P2Y(1) receptor ligands” (J Med Chem, 2000).
Activity calls are given as the source filed them. No cut-off for these calls is given here.

Key:
Assay type in all cases: functional
[1] = target: P2Y purinoceptor 1 (Meleagris gallopavo) (UniProt P49652); assay: (§1) In vitro stimulation of 2PY1 purinoceptor mediated phospholipase C (PLC) activity in Turkey Erythrocyte Ghosts
Summary of the method: (§2)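 Turkey erythrocytes labelled 18-24 h at 37 °C with 2-[3H]myo-inositol in inositol-free DMEM. Ghosts prepared by hypotonic lysis (about 175 µg protein). Incubated 5 min at 30 °C in Hepes pH 7.0 buffer with 1 µM GTPγS and graded nucleotide. Total [3H]inositol phosphates measured by anion-exchange chromatography. EC50 from four-parameter logistic fit. Efficacy given relative to maximal 2-MeSADP. At least three experiments, duplicate or triplicate.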

P2Y purinoceptor 1 [2] = target: T1, P2Y purinoceptor 1 (Meleagris gallopavo, UniProt P49652); assay: as §1; summary of the method: as §2
[3] = target: P2Y purinoceptor 1 (Meleagris gallopavo) (UniProt P49652); assay: (§3) Inhibition of 30 nM 2-MeSADP stimulation of 2PY1-mediated phospholipase C (PLC) activity in Turkey erythrocyte ghosts
Summary of the method: (§4)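 [3H]inositol-labelled turkey erythrocyte ghosts incubated 5 min at 30 °C, pH 7.0, with 1 µM GTPγS. Graded analogue was combined with 30 nM 2-MeSADP. Total [3H]inositol phosphates separated by anion-exchange chromatography. IC50 is 50% inhibition of the 2-MeSADP response. Maximal inhibition is 100 minus residual stimulation at the highest concentration. At least three membrane preparations, duplicate or triplicate assays.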

P2Y purinoceptor 1 [4] = target: T1, P2Y purinoceptor 1; assay: as §3
Summary of the method: as §4, with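 “chromatography.” for “chromatography. IC50 is 50% inhibition of the 2-MeSADP response.”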

P2Y purinoceptor 1 [5] = target: T1, P2Y purinoceptor 1; assay: Inhibition of 30 nM 2-MeSADP stimulation of 2PY1-mediated phospholipase C (PLC) activity in Turkey erythrocyte ghosts; small decrease; summary of the method: as §4
[6] = target: P2Y purinoceptor 1 (Meleagris gallopavo) (UniProt P49652); assay: Inhibition of 30 nM 2-MeSADP stimulation of 2PY1-mediated phospholipase C (PLC) activity in Turkey erythrocyte ghosts; NE=not effective
Summary of the method: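 Turkey erythrocytes were labelled with 2-[3H]myo-inositol in inositol-free DMEM for 18-24 h at 37 °C, then lysed hypotonically to make ghosts. Ghosts (about 175 µg protein) were incubated 5 min at 30 °C in KCl/Hepes medium at pH 7.0 with 1 µM GTPγS, 30 nM 2-MeSADP and the test nucleotide. Total [3H]inositol phosphates were measured by anion exchange. IC50 came from logistic fits, with at least three experiments.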

T1 sequence (P49652 whole entry): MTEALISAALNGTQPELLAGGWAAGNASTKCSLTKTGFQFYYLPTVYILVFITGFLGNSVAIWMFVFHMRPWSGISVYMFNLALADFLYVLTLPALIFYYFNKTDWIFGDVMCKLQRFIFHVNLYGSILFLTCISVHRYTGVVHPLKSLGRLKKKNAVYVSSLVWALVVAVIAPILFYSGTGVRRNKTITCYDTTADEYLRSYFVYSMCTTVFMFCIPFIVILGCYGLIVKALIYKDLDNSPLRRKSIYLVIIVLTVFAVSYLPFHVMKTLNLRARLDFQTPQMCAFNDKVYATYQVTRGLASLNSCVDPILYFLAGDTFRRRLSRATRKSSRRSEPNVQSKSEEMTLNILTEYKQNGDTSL
Sequence of P2Y purinoceptor 1 (Meleagris gallopavo) (P49652 whole entry): as above

Max increase [1] | EC50 (P2Y purinoceptor 1 [2]) | Max inhibition [3] | IC50 (P2Y purinoceptor 1 [4]) | IC50 (P2Y purinoceptor 1 [5]) | Compound | Max inhibition [6]
18% | 9350 nM | 82% | 2370 nM | – | CNc1ncnc2c1ncn2C1COC(COP(=O)(O)OP(=O)(O)OP(=O)(O)O)C(O)C1 (stereo not given) | –
50% | 18900 nM | 42% | 40000 nM | – | Nc1ncnc2c1ncn2C12CC(OP(=O)(O)O)C(COP(=O)(O)O)C1C2 (stereo not given) | –
– | – | 37% | – | Partially active | Nc1ncnc2c1ncn2C1CN(CCP(=O)(O)O)CC(COP(=O)(O)O)O1 (stereo not given) | –
– | – | 95% | – | – | CNc1nc(Cl)nc2c1ncn2[C@H]1C[C@H](OP(=O)(O)O)[C@@H](COP(=O)(O)O)O1 | –
– | – | 100% | 148 nM | – | CNc1ncnc2c1ncn2[C@@H]1C[C@H](COP(=O)(O)O)[C@H](OP(=O)(O)O)C1 | –
– | – | 100% | 805 nM | – | CNc1nc(Cl)nc2c1ncn2[C@@H]1C[C@H](OP(=O)(O)O)C1COP(=O)(O)O (stereo not given in full) | –
4% | – | 96% | – | – | CNc1nc(N)nc2c1ncn2[C@H]1C[C@H](OP(=O)(O)O)[C@@H](COP(=O)(O)O)O1 | –
6% | – | 94% | – | – | CNc1nc(SC)nc2c1ncn2[C@H]1C[C@H](OP(=O)(O)O)[C@@H](COP(=O)(O)O)O1 | –
27% | 7210 nM | 73% | 2530 nM | – | Nc1ncnc2c1ncn2[C@@H]1C[C@H](COP(=O)(O)O)[C@H](OP(=O)(O)O)C1 | –
26% | 6510 nM | 74% | 5420 nM | – | CNc1nc(N)nc2c1ncn2[C@@H]1C[C@H](COP(=O)(O)O)[C@H](OP(=O)(O)O)C1 | –
– | – | 100% | 566 nM | – | CNc1nc(Cl)nc2c1ncn2C1COC(COP(=O)(O)O)C(OP(=O)(O)O)C1 (stereo not given) | –
– | – | 100% | 51.6 nM | – | CNc1nc(Cl)nc2c1ncn2[C@H]1C[C@@H](OP(=O)(O)O)[C@]2(COP(=O)(O)O)C[C@H]12 | –
– | – | 47% | – | Partially active | C[C@H]1O[C@@H](n2cnc3c(N)ncnc32)[C@H](OP(=O)(O)O)[C@@H]1OP(=O)(O)O | –
– | – | – | – | Partially active | Nc1ncnc2c1ncn2C1CN(CCP(=O)(O)O)CC(COP(=O)(O)OP(=O)(O)OP(=O)(O)O)O1 (stereo not given) | –
– | – | 100% | 1640 nM | – | CNc1ncnc2c1ncn2C1COC(COP(=O)(O)O)C(OP(=O)(O)O)C1 (stereo not given) | –
11% | – | – | – | – | Nc1ncnc2c1ncn2C1CN(CCP(=O)(O)O)CC(COP(=O)(O)OP(=O)(O)O)O1 (stereo not given) | inactive
– | – | 100% | 157 nM | – | CNc1ncnc2c1ncn2C1CC(OP(=O)(O)O)C2(COP(=O)(O)O)CC12 (stereo not given) | –

Compound | Max increase [1] | EC50 (P2Y purinoceptor 1 [2]) | Max inhibition [3] | IC50 (P2Y purinoceptor 1 [4]) | IC50 (P2Y purinoceptor 1 [5]) | Max inhibition [6]
Nc1ncnc2c1ncn2C1CC(OP(=O)(O)O)C2(COP(=O)(O)O)CC12 (stereo not given) | 92% | 155 nM | – | – | – | inactive
Nc1ncnc2c1ncn2[C@@H]1CO[C@H](COP(=O)(O)O)[C@@H](OP(=O)(O)O)C1 | 100% | – | – | – | – | inactive
